Assay results taken from publication PMC9306928 (Journal of Veterinary Pharmacology and Therapeutics, 2022).
Like-named read-outs stand apart in the source and are kept apart here. Marks after values point to notes of the source that are not given here. Values belong to the compound of their own block, whether it stands above or below them.

Assays:
COX‐2 = molecular target: T1, COX‐2 (Canis lupus familiaris, UniProt Q8SPQ9); assay type: cell-based, dog
T1 sequence (Q8SPQ9 18-604): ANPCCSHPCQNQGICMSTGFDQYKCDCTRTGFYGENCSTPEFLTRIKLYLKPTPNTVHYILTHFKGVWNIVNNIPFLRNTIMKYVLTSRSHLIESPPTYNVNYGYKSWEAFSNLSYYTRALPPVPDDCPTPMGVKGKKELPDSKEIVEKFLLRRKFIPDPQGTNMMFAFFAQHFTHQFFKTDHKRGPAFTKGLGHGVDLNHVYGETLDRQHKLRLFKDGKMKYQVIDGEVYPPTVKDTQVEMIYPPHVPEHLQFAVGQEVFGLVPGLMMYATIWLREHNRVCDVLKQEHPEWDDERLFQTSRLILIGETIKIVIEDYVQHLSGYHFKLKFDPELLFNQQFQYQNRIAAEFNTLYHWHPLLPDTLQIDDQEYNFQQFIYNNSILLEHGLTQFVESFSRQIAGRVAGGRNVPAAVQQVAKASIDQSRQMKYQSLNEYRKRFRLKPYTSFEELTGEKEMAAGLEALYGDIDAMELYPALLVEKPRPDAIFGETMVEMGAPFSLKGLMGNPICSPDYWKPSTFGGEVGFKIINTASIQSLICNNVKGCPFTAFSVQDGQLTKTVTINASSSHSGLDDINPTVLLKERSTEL
Outline: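 Citrated blood from three male and three female Beagles was held 4–6 h at ca 2–8°C. Duplicates received test compound at final 100, 30, 10, 3, 1, 0.3, 0.1 or 0 µM (one enantiomer max 30 µM; 0.4% DMSO) with LPS 1 µg/ml final, for 24 h at ca 37°C with orbital agitation. Plasma PGE2 was measured by ELISA (1:1000). Per-dog Hill fits gave IC50 and gamma; IC20/IC80 were derived.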

COX‐1/COX‐2 [1] = assay: Selectivity for COX‐2 inhibition; assay type: cell-based; conditions: dog whole blood, not corrected for blood cell partitioning
Outline: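 Selectivity was the quotient of mean IC50 values (six Beagles each) from two canine whole blood assays. One was clotting-induced TXB2 (COX-1; unanticoagulated blood, 1 h, ca 37°C). The other was LPS-induced PGE2 (COX-2; citrated blood, 1 µg/ml LPS, 24 h). Both were read by ELISA and Hill-fitted. IC50 ratios were tested by paired t test, and compounds by one-way ANOVA/Tukey.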

COX‐1 = molecular target: T2, COX‐1 (Canis lupus familiaris, UniProt Q8HZR1); assay type: cell-based, dog; conditions: Hill equation fit of TXB2 formation; mean of six dogs
T2 sequence (Q8HZR1 28-603): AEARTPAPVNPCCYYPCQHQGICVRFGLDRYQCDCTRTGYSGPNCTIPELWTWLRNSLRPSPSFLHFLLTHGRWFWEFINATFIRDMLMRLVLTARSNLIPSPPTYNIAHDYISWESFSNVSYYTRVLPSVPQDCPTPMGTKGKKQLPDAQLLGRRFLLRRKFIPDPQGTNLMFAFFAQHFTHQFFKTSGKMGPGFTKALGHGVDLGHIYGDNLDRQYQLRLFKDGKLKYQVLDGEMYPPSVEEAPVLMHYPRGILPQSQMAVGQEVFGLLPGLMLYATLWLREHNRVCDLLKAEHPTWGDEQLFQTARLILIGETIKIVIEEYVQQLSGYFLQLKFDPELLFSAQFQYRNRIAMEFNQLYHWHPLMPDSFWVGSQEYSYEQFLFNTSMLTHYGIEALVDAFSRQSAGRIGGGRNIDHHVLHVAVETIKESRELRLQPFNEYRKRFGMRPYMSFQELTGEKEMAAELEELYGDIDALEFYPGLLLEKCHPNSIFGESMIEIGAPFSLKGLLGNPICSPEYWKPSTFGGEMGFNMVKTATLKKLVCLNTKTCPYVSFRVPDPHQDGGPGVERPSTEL
Outline: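 Whole blood from six male Beagles was drawn without anticoagulant and used at once. Duplicate incubations received test compound at final 500, 300, 100, 30, 10, 3, 1 or 0 µM (0.4% v/v DMSO) plus PBS, for 1 h at ca 37°C with gentle shaking. Serum TXB2 was measured by ELISA (1:3000, 412 nm). Per-dog 4-parameter Hill fits gave IC50 and gamma, and IC20/IC80 were calculated from these.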

[2] = system: PGE2 formation in gastric mucosa; conditions: rat carrageenan model, dose of 40 mg/kg; ref Iñiguez et al. (2010); cited from earlier work
COX‐1/COX‐2 [3] = conditions: cited from earlier work
[4] = whole blood concentration, not corrected for blood cell partitioning
[5] = ref King et al., 2010, McCann et al., 2004

IC50 for COX‐2 inhibition expressed as blood level (COX‐2; [4]): > 12 mg/L
IC80 for COX‐2 inhibition expressed as blood level (COX‐2; [4]): > 12 mg/L
SMILES: NS(=O)(=O)c1ccc(N2N=C(C(F)(F)F)C[C@@H]2c2ccc(F)cc2F)cc1 [(R)‐(+)‐Enflicoxib]

Gamma (sigmoidicity factor), COX‐1 (COX‐1): 1.8
Gamma (sigmoidicity factor), COX‐2 (COX‐2; Hill equation fit of PGE2 formation, mean of six dogs): 2.7
SMILES: NS(=O)(=O)c1ccc(N2N=C(C(F)(F)F)C[C@H]2c2ccc(F)cc2F)cc1 [(S)‐(‐)‐Enflicoxib]
Ratio IC50 (COX‐1/COX‐2) (COX‐1/COX‐2 [1]): 3.77‡
inhibition of PGE2 formation in gastric mucosa [2]: 18%

SMILES: CC(C(=O)O)c1ccc2c(c1)[nH]c1ccc(Cl)cc12 (stereo not shown) [carprofen]
COX‐2 selectivity ratio (COX‐1/COX‐2 [3]; ref Briedeau et al., 2001): ~6.5

SMILES: COc1ccc(-c2cc(C(F)F)nn2-c2ccc(S(N)(=O)=O)cc2)cc1F [deracoxib]
COX‐2 selectivity ratio (COX‐1/COX‐2 [3]; [5]): 48.5

SMILES: CC1(C)OC(=O)C(OCC2CC2)=C1c1ccc(S(C)(=O)=O)cc1 [firocoxib]
COX‐2 selectivity ratio (COX‐1/COX‐2 [3]; [5]): 384

SMILES: CCc1ccc(Nc2c(F)c(F)cc(F)c2F)c(CC(=O)O)c1 [robenacoxib]
COX‐2 selectivity ratio (COX‐1/COX‐2 [3]; [5]): 129
